# Measured values taken from ChEMBL document CHEMBL1157934, “Sugar-based peptidomimetics as potential inhibitors of the vascular endothelium growth factor binding to neuropilin-1” (Bioorg Med Chem, 2010).
# Activity calls are given as the source filed them. The calls are words filed in the database; no cut-off is given here. Residues, ends and D or L forms follow the SMILES beside them. *: point of attachment. X1 = O=C(c1ccc(-c2c3nc(c(-c4ccccc4)c4ccc([nH]4)c(-c4ccccc4)c4nc(c(-c5ccccc5)c5ccc2[nH]5)C=C4)CC3)cc1)*; Ahx = NCCCCCC(=O)O
# Target: T1, Neuropilin-1 (Homo sapiens, UniProt O14786)
# T1 sequence (O14786 whole entry): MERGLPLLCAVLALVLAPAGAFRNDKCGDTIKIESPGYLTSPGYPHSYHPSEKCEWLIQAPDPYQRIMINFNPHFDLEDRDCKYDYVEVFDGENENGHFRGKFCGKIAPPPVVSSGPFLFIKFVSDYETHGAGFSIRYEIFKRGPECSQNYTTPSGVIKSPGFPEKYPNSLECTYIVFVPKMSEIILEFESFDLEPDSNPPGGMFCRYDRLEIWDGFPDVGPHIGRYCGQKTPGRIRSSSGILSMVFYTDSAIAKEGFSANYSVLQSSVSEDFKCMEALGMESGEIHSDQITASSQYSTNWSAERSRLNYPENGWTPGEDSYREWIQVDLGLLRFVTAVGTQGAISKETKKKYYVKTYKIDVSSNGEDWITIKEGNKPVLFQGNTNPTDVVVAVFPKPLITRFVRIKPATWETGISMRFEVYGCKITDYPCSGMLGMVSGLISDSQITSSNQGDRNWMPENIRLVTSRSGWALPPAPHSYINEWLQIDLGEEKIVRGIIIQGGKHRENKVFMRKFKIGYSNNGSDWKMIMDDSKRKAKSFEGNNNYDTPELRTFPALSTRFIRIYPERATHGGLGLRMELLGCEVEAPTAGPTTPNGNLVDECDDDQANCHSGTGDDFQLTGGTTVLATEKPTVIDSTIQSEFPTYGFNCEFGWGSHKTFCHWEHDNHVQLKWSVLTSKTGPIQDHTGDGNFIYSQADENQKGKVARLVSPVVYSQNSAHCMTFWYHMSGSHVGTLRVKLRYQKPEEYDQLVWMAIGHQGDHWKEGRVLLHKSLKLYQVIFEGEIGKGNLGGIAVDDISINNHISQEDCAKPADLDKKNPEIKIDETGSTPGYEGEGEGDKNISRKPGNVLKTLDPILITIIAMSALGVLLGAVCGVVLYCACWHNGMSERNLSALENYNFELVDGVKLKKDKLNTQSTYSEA
# Test: Inhibition of VEGF binding to NRP1 expressed in CHO cells
# Assay type: cell-based
row,IC50 [µM],Compound
1,19,H-ATWLPPR-OH

# Target: T1, Neuropilin-1
# Test: Displacement of biotinylated VEGF165 from recombinant NRP1 after 2 hrs by competitive binding assay
# Method in brief: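 Plates coated overnight at room temperature with recombinant chimeric NRP-1 in PBS, then blocked with PBS/0.5% BSA for 1 h at 37 °C. Biotinylated VEGF165 (5 ng/mL; 110 pM), with heparin present, competed with increasing competitor concentrations for 2 h at room temperature. Bound label was detected with streptavidin-HRP, 20 min at room temperature, then stopped and read at 450 nm. IC50 was derived by the median effect method.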
row,IC50 [µM],Compound
1,92,CC1(C)O[C@@H]2[C@H](O1)[C@H](CN(CCNC(=N)N)C(=N)N)O[C@@H]2CC(=O)NCCc1c[nH]c2ccccc12
2,171,CC(C)C[C@H](NC(=O)[C@H](Cc1c[nH]c2ccccc12)NC(=O)[C@@H](NC(=O)[C@H](C)NC(=O)CCCCCNC(=O)c1ccc(-c2c3nc(c(-c4ccccc4)c4ccc([nH]4)c(-c4ccccc4)c4nc(c(-c5ccccc5)c5ccc2[nH]5)C=C4)CC3)cc1)[C@@H](C)O)C(=O)N1CCC[C@H]1C(=O)N1CCC[C@H]1C(=O)N[C@@H](CCCNC(=N)N)C(=O)O ({X1-Ahx}-ATWLPPR-OH)

# Target: T1, Neuropilin-1
# Test: Inhibition of biotinylated VEGF165 binding to recombinant NRP1 at 100 uM after 2 hrs by competitive binding assay
# Method in brief: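 NRP-1-coated wells were blocked with PBS/0.5% BSA for 1 h at 37 °C. Biotinylated VEGF165 was added with competitor at 100 µM for 2 h at room temperature, then washed. Detection used streptavidin-HRP, 20 min at room temperature, stop solution and OD at 450 nm. Results are absorbance relative to blocking-buffer-only wells, three wells per condition.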
row,Compound,inhibition
1,C[C@@H](O)CNC(=O)C[C@H]1O[C@@H](CNCCNc2ccccn2)[C@H]2OC(C)(C)O[C@H]21,Active
2,CC(=O)O[C@H](C)CNC(=O)C[C@H]1O[C@@H](CN(CCN/C(=N/C(=O)OCc2ccccc2)NC(=O)OCc2ccccc2)/C(=N/C(=O)OCc2ccccc2)NC(=O)OCc2ccccc2)[C@H]2OC(C)(C)O[C@H]21,Active
3,CC1(C)O[C@@H]2[C@H](O1)[C@H](CNCCNc1ncccn1)O[C@@H]2CC(=O)NCCc1c[nH]c2ccccc12,Active
4,CC1(C)O[C@@H]2[C@H](O1)[C@H](CN(CCNC(=N)N)C(=N)N)O[C@@H]2CC(=O)NCCc1c[nH]c2ccccc12,65%
5,CC1(C)O[C@@H]2[C@H](O1)[C@H](CNCCN)O[C@@H]2CC(=O)NCCc1c[nH]c2ccccc12,Active
6,C[C@@H](O)CNC(=O)C[C@H]1O[C@@H](CNCc2ccncc2)[C@H]2OC(C)(C)O[C@H]21,Active
7,CC1(C)O[C@@H]2[C@H](O1)[C@H](CNCc1ccncc1)O[C@@H]2CC(=O)NCCc1c[nH]c2ccccc12,Active
8,CC1(C)O[C@@H]2[C@H](O1)[C@H](CNCc1nc3ccccc3[nH]1)O[C@@H]2CC(=O)NCCc1c[nH]c2ccccc12,Active
9,CC1(C)O[C@@H]2[C@H](O1)[C@H](CNCCc1nc3ccccc3[nH]1)O[C@@H]2CC(=O)NCCc1c[nH]c2ccccc12,Active
10,CC1(C)O[C@@H]2[C@H](O1)[C@H](CN1CCN(C(=N)N)C1=O)O[C@@H]2CC(=O)NCCc1c[nH]c2ccccc12,Active
11,CC(C)C[C@H](NC(=O)[C@H](Cc1c[nH]c2ccccc12)NC(=O)[C@@H](NC(=O)[C@H](C)NC(=O)CCCCCNC(=O)c1ccc(-c2c3nc(c(-c4ccccc4)c4ccc([nH]4)c(-c4ccccc4)c4nc(c(-c5ccccc5)c5ccc2[nH]5)C=C4)CC3)cc1)[C@@H](C)O)C(=O)N1CCC[C@H]1C(=O)N1CCC[C@H]1C(=O)N[C@@H](CCCNC(=N)N)C(=O)O ({X1-Ahx}-ATWLPPR-OH),Active
12,C[C@@H](O)CNC(=O)C[C@H]1O[C@@H](CNCCc2nc3ccccc3[nH]2)[C@H]2OC(C)(C)O[C@H]21,Active
13,CC1(C)O[C@@H]2[C@H](O1)[C@H](CN(CCN/C(=N/C(=O)OCc1ccccc1)NC(=O)OCc1ccccc1)/C(=N/C(=O)OCc1ccccc1)NC(=O)OCc1ccccc1)O[C@@H]2CC(=O)NCCc1c[nH]c2ccccc12,Active
14,COC(=O)[C@H](CCCNC(=N)N)NC[C@@H]1O[C@H](CC(=O)NC[C@@H](C)OC(C)=O)[C@@H]2OC(C)(C)O[C@@H]21,Active
15,CC(=O)O[C@H](C)CNC(=O)C[C@H]1O[C@@H](CNCc2nc3ccccc3[nH]2)[C@H]2OC(C)(C)O[C@H]21,Active
16,C[C@@H](O)CNC(=O)C[C@H]1O[C@@H](CN(CCNC(=N)N)C(=N)N)[C@H]2OC(C)(C)O[C@H]21,Active
17,CC1(C)O[C@@H]2[C@H](O1)[C@H](CNCc1ccccc1)O[C@@H]2CC(=O)NCCc1c[nH]c2ccccc12,Active
18,CC(=O)O[C@H](C)CNC(=O)C[C@H]1O[C@@H](CNCc2ccncc2)[C@H]2OC(C)(C)O[C@H]21,Active
19,CC(=O)O[C@H](C)CNC(=O)C[C@H]1O[C@@H](CNCCNC(=N)N)[C@H]2OC(C)(C)O[C@H]21,Active

# Results, then the compound that gave them:
row,inhibition,Compound
1,Active,CC1(C)O[C@@H]2[C@H](O1)[C@H](CNCCNc1ccccn1)O[C@@H]2CC(=O)NCCc1c[nH]c2ccccc12
2,Active,C[C@@H](O)CNC(=O)C[C@H]1O[C@@H](CNCc2nc3ccccc3[nH]2)[C@H]2OC(C)(C)O[C@H]21
3,Active,CC(=O)O[C@H](C)CNC(=O)C[C@H]1O[C@@H](CNCCN/C(=N\C(=O)OC(C)(C)C)NC(=O)OC(C)(C)C)[C@H]2OC(C)(C)O[C@H]21
4,Active,CC(=O)O[C@H](C)CNC(=O)C[C@H]1O[C@@H](CNCCNc2ccccn2)[C@H]2OC(C)(C)O[C@H]21
5,Active,C[C@@H](O)CNC(=O)C[C@H]1O[C@@H](CN[C@@H](CCCNC(=N)N)C(=O)O)[C@H]2OC(C)(C)O[C@H]21
6,Active,CC1(C)O[C@@H]2[C@H](O1)[C@H](CN[C@@H](CCCNC(=N)N)C(=O)O)O[C@@H]2CC(=O)NCCc1c[nH]c2ccccc12
7,Active,CC1(C)O[C@@H]2[C@H](O1)[C@H](CNCCNC(=N)N)O[C@@H]2CC(=O)NCCc1c[nH]c2ccccc12
8,Active,COC(=O)[C@H](CCCNC(=N)N)NC[C@@H]1O[C@H](CC(=O)NCCc2c[nH]c3ccccc23)[C@@H]2OC(C)(C)O[C@@H]21
9,Active,CC1(C)O[C@@H]2[C@H](O1)[C@H](CNCCNC(=O)OCc1ccccc1)O[C@@H]2CC(=O)NCCc1c[nH]c2ccccc12
10,Active,CC(=O)O[C@H](C)CNC(=O)C[C@H]1O[C@@H](CNCCNC(=O)OCc2ccccc2)[C@H]2OC(C)(C)O[C@H]21
11,Active,CC(=O)O[C@H](C)CNC(=O)C[C@H]1O[C@@H](CNCCN)[C@H]2OC(C)(C)O[C@H]21
12,Active,CC(=O)O[C@H](C)CNC(=O)C[C@H]1O[C@@H](CNCCc2nc3ccccc3[nH]2)[C@H]2OC(C)(C)O[C@H]21
13,Active,CC(C)(C)OC(=O)/N=C(/NC(=O)OC(C)(C)C)N1CCN(C[C@@H]2O[C@H](CC(=O)NCCc3c[nH]c4ccccc34)[C@@H]3OC(C)(C)O[C@@H]32)C1=O
14,Active,C[C@@H](O)CNC(=O)C[C@H]1O[C@@H](CNCc2ccccc2)[C@H]2OC(C)(C)O[C@H]21
15,Active,H-ATWLPPR-OH
16,Active,CC(C)(C)OC(=O)/N=C(\NCCNC[C@@H]1O[C@H](CC(=O)NCCc2c[nH]c3ccccc23)[C@@H]2OC(C)(C)O[C@@H]21)NC(=O)OC(C)(C)C
